In the library only some 3.5% were active in any assay of this set; here they are far more common.
PGC1a acetyl inh – inhibitors of PGC1a acetylation signal, primary screen, cell-based, U2OS, AlphaScreen, inhibitor mode; AlphaScreen anti-acetyl-lysine; with virally co-expressed GCN5 acetyltransferase; inhibition, % at 15.6 µM; 350,000 tested, 0.17% active;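 active = every replicate shows inhibition of at least 40%; inconclusive = mean inhibition at least 40% but some replicate below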;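 note: 0% = neutral control wells and 100% = positive control wells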
PglD DTNB – C. jejuni PglD acetyltransferase inhibitors, primary screen, biochemical, DTNB colorimetric, single point; AID 602405, 2012; purified PglD enzyme, DTNB colorimetric CoA detection; 360,000 tested, 0.098% active; inhibition, % at 12.5 µM; in the data active = inhibition above about 16%, passing the limit was not always enough; inconclusive = no clear call, values can overlap the other calls
FN deposition inh – inhibitors of fibronectin matrix deposition, primary screen, AH1F cells, Alexa488-fibronectin fluorescence, plate reader | AH1F fibroblasts, overnight | inhibition, % at 12.6 µM | 350,000 tested, 0.086% active | AID 743247, 2014;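 active = mean inhibition across replicates of 30% or more, regardless of how many single replicates reach that level; inconclusive = mean under 30% yet at least half of replicates reach 30%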;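 note: positive control wells lacked labelled fibronectin entirely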
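Material – AH1F fibroblast monolayer, labelled fibronectin deposition · Reagent – labelled fibronectin 24 nM · Timing – 1 h adhesion, overnight exposure · Measured by – fluorescence at 485 nm excitation, 525 nm emission · Read-out – inhibition of fibronectin deposition signal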
DENV2 CPE rescue – inhibitors of DENV2 cytopathic effect, primary screen, cell-based, plate reader, single concentration; AID 651640, 2012; 350,000 tested, 1.7% active; CPE inhibition, % at 9.99 µM; DENV2-infected cells, cytopathic effect rescue; in the data active = CPE inhibition above about 20%, passing the limit was not always enough; inconclusive = no clear call, values can overlap the other calls; tested in BHK-21 cells;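 note: 0% = median of neutral control wells and 100% = median of positive control wells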
rRNA inh HTS – reduced GFP signal of wild-type E. coli, primary screen, bacterial rRNA inhibitor project, GFP/RFP fluorescence, OD600, single point | E. coli WT GFP vs humanized-ribosome RFP mutants, 24 h; active compounds read low; DMSO median 0, no signal -100 | GFP signal change (wild-type ribosome), % (no concentration beside the values) | 350,000 tested, 1.6% active;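 active = significant combined selectivity score with lowered wild-type GFP, culture density cut under 30%, mutant RFP and density less affected; inactive = any of these conditions unmet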
HIV Env fusion – inhibitors of HIV-1 Env-driven cell-cell fusion, primary screen, HeLa-JRFL effector, CEM21 target cells, luciferase. inhibition, % at 12.3 µM. AID 651610, 2012. 360,000 tested, 1.1% active;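 active = mean replicate inhibition score of at least 50 and every replicate individually at or above 50; inconclusive = only one of the two criteria met; inactive = mean below 50 and not all replicates reaching 50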;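 note: 0% = plate neutral controls and 100% = maraviroc near 300 nM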
* = called active by the depositor; [ ] = remark or other dose.

`C[C@@H]1CN([C@H](C)CO)C(=O)Cc2cc(NS(=O)(=O)c3ccccc3)ccc2O[C@H]1CN(C)S(=O)(=O)c1ccccc1` gave PGC1a acetyl inh -8, PglD DTNB -3, DENV2 CPE rescue -12, rRNA inh HTS -1 and HIV Env fusion 4[16.7 µM].
For CO[C@H]1CN(C)C(=O)c2ccc(NC(=O)c3cnccn3)cc2OC[C@H](C)NC[C@H]1C the results were PGC1a acetyl inh 1, PglD DTNB -1, FN deposition inh -27, DENV2 CPE rescue 53*, rRNA inh HTS 6 and HIV Env fusion -9[16.7 µM].
Screening Cc1ccc(-c2ccc3c(c2)O[C@@H](CN(C)C(=O)C2CCC2)[C@H](C)CN([C@H](C)CO)S3(=O)=O)cc1 returned PGC1a acetyl inh -3, PglD DTNB 0, DENV2 CPE rescue 7, rRNA inh HTS -6 and HIV Env fusion -6[16.7 µM].
CNC[C@@H]1Oc2c(NS(=O)(=O)c3ccc(OC)cc3)cccc2C(=O)N([C@H](C)CO)C[C@@H]1C was read as PGC1a acetyl inh 2, PglD DTNB 2, DENV2 CPE rescue -4, rRNA inh HTS 3 and HIV Env fusion -4[16.7 µM].
For COc1ccc(/C=N\NC(=O)c2ccc(-c3ccccc3)cc2)cc1COC(C)=O the results were PGC1a acetyl inh -1, PglD DTNB 0, FN deposition inh 3, DENV2 CPE rescue 56*, rRNA inh HTS -25* and HIV Env fusion 15.
CNC[C@@H]1Oc2ccc(NS(=O)(=O)c3cn(C)cn3)cc2C(=O)N([C@H](C)CO)C[C@H]1C was read as PGC1a acetyl inh 1, PglD DTNB -3, DENV2 CPE rescue 4, rRNA inh HTS 0 and HIV Env fusion 25[16.7 µM].
C[C@@H]1CN([C@@H](C)CO)C(=O)c2cccc(NC(=O)Nc3ccc(C(F)(F)F)cc3)c2O[C@H]1CN(C)Cc1ccc(Cl)c(Cl)c1 was read as PGC1a acetyl inh 4, PglD DTNB -3, DENV2 CPE rescue 0, rRNA inh HTS -1 and HIV Env fusion 85*[16.7 µM].
Screening CCN(C[C@H]1N[C@@](CC)(C(=O)OC)[C@H]2C(=O)N(C)C(=O)[C@@H]12)S(=O)(=O)c1ccc(OC)cc1 returned PGC1a acetyl inh 1, PglD DTNB -1, FN deposition inh -4, DENV2 CPE rescue 26*, rRNA inh HTS 3 and HIV Env fusion 20.
C[C@@H]1CN([C@@H](C)CO)C(=O)c2cc(C#CCc3ccccc3)cnc2O[C@@H]1CN(C)Cc1cccc(C(=O)O)c1 was read as PGC1a acetyl inh -3, PglD DTNB -6, DENV2 CPE rescue 1, rRNA inh HTS -3 and HIV Env fusion -6[16.7 µM].
`CCOC(=O)C1=C(C)N(C[C@@H]2CC[C@@H](Cc3ccc(-c4ccccc4)cc3)O2)C(=O)NC1c1ccc(C(F)(F)F)cc1` (stereo partly drawn) gave PglD DTNB 4, DENV2 CPE rescue -1, rRNA inh HTS 1 and HIV Env fusion 67*.
Screening O=C(Nc1ccc(CN2CCOCC2)cc1)c1ccc(Cl)cc1 returned PglD DTNB 2, FN deposition inh -1, DENV2 CPE rescue 15, rRNA inh HTS 10 and HIV Env fusion -33.
`C[C@@H]1CN([C@@H](C)CO)C(=O)c2cc(NC(=O)Nc3ccc(C(F)(F)F)cc3)ccc2O[C@@H](C)CCCCO[C@H]1CN(C)Cc1ccc(Cl)c(Cl)c1` gave PGC1a acetyl inh -4, PglD DTNB 3, DENV2 CPE rescue 24*, rRNA inh HTS 0 and HIV Env fusion 26[16.7 µM].
`C[C@@H]1CN([C@H](C)CO)C(=O)c2cccc(NC(=O)NC3CCCCC3)c2O[C@@H]1CN(C)C(=O)NC1CCCCC1` gave PGC1a acetyl inh 4, PglD DTNB 22, DENV2 CPE rescue inconclusive, rRNA inh HTS -1 and HIV Env fusion 17[16.7 µM].
`O=C(Nc1ccc([N+](=O)[O-])cc1)NN1CCCCCC1` gave PGC1a acetyl inh -5, PglD DTNB -6, DENV2 CPE rescue 0, rRNA inh HTS -1.6* and HIV Env fusion 0.
For CCCN1C[C@H](C)[C@@H](OC)CN(C)C(=O)c2cc(NC(=O)c3cccc(OC)c3)ccc2OC[C@@H]1C the results were PGC1a acetyl inh -4, FN deposition inh 2 and rRNA inh HTS -5.
For CCOC(=O)C1=C(C)Nc2ccccc2N=C1NC(=O)C(c1ccccc1)c1ccccc1 the results were PGC1a acetyl inh 0, PglD DTNB -2, FN deposition inh -5, DENV2 CPE rescue 6, rRNA inh HTS -21* and HIV Env fusion 15.
`C=CCC(NC(=O)c1ccc(C#N)cc1)C(=O)NCCC` (stereo not drawn) gave PglD DTNB 3, FN deposition inh 6, DENV2 CPE rescue 49*, rRNA inh HTS 4 and HIV Env fusion -22.
Screening O=C(NCCc1ccncc1)[C@@H]1[C@@H](CO)[C@@H]2Cn3c(ccc(-c4ccncc4)c3=O)[C@H]1N2 returned PglD DTNB 1, DENV2 CPE rescue 3 and rRNA inh HTS 2.
For CC(C)CCSc1nc(N)c(C#N)cc1C#N the results were PGC1a acetyl inh -7, PglD DTNB -2, FN deposition inh 4 and HIV Env fusion 82*.
`C[C@@H]1CCCCO[C@H](CN(C)S(=O)(=O)c2ccccc2)[C@H](C)CN([C@@H](C)CO)C(=O)c2cc(NS(=O)(=O)c3cccs3)ccc2O1` gave PGC1a acetyl inh -4, PglD DTNB 0, FN deposition inh -1, rRNA inh HTS -4 and HIV Env fusion -1[16.7 µM].
For O=C(C[C@H]1CC[C@H]2[C@@H](COC[C@@H](O)CN2S(=O)(=O)c2cccc(F)c2)O1)NC1CCC1 the results were PGC1a acetyl inh 1, PglD DTNB -3, FN deposition inh -8, DENV2 CPE rescue 10, rRNA inh HTS 7 and HIV Env fusion 1[16.7 µM].
For CCC12C(=O)C(CC)(C(c3ccccc3)=C1c1ccccc1)[C@@H]1C(=O)N(c3ccccc3)C(=O)C12 (stereo partly drawn) the results were PGC1a acetyl inh -16, PglD DTNB 8 and FN deposition inh -7.
